ChEMBL document CHEMBL3297719, “Hybrid dopamine uptake blocker-serotonin releaser ligands: a new twist on transporter-focused therapeutics” (ACS Med Chem Lett, 2014)
pEC50, pIC50, pKi: −log10 of the molar value. The source made the active and inactive calls. The rule behind the calls is not given here.

What was measured:
[1] = molecular target: 5-hydroxytryptamine receptor 2B (Homo sapiens) (UniProt P41595); assay: Agonist activity at human 5HT2C expressed in HEK293 cells at 10 uM by calcium mobilization assay; format: functional, cell-based
5-hydroxytryptamine receptor 2B (Homo sapiens), sequence (P41595 whole entry): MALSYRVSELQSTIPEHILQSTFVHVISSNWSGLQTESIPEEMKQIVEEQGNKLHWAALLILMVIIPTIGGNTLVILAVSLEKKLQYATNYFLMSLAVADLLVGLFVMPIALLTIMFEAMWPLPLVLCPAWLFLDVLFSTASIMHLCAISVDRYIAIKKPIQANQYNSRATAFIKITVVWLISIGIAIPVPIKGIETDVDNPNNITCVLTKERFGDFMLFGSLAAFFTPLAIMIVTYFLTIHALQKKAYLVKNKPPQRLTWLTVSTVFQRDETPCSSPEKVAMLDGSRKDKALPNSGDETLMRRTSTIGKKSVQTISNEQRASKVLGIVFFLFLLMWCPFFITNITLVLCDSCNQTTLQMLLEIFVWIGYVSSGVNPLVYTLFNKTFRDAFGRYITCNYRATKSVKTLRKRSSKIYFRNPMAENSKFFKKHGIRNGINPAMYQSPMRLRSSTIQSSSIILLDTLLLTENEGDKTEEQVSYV

[2] = molecular target: T1, Sodium-dependent serotonin transporter (Rattus norvegicus, UniProt P31652); assay: Induction of SERT-mediated serotonin release in rat synaptosomes; format: subcellular, Brain
T1 sequence (P31652 whole entry): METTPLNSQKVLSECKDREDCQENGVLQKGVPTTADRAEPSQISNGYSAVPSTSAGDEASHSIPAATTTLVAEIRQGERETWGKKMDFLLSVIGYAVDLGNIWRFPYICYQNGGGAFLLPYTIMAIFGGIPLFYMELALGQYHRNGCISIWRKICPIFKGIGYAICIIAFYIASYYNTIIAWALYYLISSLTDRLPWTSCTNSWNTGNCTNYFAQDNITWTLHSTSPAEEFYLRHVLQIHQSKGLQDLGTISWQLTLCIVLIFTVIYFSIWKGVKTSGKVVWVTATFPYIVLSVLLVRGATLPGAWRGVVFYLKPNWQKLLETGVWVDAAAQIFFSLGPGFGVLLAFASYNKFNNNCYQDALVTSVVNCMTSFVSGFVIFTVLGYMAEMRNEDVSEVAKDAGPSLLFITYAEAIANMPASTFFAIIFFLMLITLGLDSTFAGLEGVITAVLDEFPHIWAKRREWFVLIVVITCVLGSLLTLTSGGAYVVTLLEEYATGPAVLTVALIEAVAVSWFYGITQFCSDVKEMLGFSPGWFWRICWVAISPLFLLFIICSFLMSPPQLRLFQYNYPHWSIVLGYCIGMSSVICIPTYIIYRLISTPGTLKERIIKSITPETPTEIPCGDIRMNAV
Method in brief: (§1)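 Synaptosomes prepared from rat brain homogenate. Each compound was run in both the release assay and the uptake-inhibition assay to classify it as a releasing substrate or an uptake inhibitor. Dose-response curves were then completed only for the assigned activity. Values are means ± SD from N = 3 experiments, each performed in triplicate.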

[3] = molecular target: T2, 5-hydroxytryptamine receptor 1A (Homo sapiens) (UniProt P08908); assay: Agonist activity at human 5HT1A expressed in CHO cells coexpressing Galpha16 at 10 uM by calcium mobilization assay; format: functional, cell-based
T2 sequence (whole entry): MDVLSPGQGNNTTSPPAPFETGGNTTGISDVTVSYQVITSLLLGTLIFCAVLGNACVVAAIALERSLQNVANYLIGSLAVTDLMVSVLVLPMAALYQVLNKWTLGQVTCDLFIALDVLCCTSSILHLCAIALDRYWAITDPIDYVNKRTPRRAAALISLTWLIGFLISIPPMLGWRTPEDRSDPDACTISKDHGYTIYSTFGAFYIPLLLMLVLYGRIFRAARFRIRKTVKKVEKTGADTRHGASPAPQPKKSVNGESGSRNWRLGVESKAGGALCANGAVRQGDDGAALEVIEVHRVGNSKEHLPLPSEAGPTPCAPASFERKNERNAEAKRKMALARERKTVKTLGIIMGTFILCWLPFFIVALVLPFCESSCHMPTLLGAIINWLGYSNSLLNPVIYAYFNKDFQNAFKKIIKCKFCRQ

[4] = molecular target: T3, Sodium-dependent dopamine transporter (Rattus norvegicus, UniProt P23977); assay: Inhibition of DAT-mediated dopamine uptake in rat synaptosomes; format: subcellular, Brain; method in brief: as §1
T3 sequence (P23977 whole entry): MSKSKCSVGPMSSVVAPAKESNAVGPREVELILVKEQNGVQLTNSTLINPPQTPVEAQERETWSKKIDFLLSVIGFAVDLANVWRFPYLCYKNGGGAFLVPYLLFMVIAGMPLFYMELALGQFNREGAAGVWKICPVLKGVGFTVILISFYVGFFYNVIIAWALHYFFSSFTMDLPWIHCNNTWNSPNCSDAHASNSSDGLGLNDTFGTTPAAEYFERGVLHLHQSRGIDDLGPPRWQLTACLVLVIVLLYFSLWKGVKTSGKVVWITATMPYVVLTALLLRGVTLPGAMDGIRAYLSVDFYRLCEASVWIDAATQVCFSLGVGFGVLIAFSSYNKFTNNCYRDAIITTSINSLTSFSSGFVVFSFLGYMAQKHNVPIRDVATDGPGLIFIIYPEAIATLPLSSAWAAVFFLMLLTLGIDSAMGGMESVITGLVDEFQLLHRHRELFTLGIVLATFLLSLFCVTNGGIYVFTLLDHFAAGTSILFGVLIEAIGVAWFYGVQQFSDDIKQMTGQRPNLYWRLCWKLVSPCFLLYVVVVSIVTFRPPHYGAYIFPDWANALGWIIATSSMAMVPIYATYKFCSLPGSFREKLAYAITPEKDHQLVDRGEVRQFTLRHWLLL

[5] = molecular target: 5-hydroxytryptamine receptor 2A (Homo sapiens) (UniProt P28223); assay: Agonist activity at human 5HT2A expressed in CHOK1 cells at 10 uM after 3 hrs by beta-arrestin recruitment assay; format: cell-based; conditions: CHO-K1
5-hydroxytryptamine receptor 2A (Homo sapiens), sequence (P28223 whole entry): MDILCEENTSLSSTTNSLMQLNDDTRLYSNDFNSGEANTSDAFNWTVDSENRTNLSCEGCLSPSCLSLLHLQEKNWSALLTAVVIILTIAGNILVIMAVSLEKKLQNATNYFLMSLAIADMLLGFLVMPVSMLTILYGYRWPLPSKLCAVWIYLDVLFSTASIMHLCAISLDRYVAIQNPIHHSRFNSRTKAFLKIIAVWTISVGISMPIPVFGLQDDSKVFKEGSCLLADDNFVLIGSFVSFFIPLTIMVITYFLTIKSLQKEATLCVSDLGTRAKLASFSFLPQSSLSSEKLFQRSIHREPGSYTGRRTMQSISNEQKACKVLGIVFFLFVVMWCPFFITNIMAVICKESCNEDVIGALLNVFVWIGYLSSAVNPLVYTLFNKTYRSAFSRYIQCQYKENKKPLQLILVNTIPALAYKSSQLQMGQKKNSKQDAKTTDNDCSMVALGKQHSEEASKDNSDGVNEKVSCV

[6] = molecular target: Transporter (Rattus norvegicus) (UniProt Q63380); assay: Induction of NET-mediated norepinephrine release in rat synaptosomes; format: subcellular; conditions: Brain; method in brief: as §1
Transporter (Rattus norvegicus), sequence (Q63380 as listed by the source): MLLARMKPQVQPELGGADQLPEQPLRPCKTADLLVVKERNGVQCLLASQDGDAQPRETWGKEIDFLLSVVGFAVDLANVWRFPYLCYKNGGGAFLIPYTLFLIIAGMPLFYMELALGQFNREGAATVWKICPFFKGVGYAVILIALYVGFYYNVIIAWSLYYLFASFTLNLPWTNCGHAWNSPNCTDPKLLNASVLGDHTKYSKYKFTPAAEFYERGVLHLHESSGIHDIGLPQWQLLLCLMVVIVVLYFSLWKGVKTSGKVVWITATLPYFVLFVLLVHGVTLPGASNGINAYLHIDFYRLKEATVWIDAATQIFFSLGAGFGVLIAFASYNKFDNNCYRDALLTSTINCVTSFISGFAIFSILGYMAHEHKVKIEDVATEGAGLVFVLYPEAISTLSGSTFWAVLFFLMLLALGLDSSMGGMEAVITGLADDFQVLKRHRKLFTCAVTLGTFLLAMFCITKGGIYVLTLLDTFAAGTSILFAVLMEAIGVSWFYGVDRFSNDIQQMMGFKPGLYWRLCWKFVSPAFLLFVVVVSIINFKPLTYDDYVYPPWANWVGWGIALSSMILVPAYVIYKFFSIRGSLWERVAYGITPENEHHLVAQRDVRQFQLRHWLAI

[7] = molecular target: 5-hydroxytryptamine receptor 2A (Homo sapiens) (UniProt P28223); assay: Agonist activity at human 5HT2A expressed in HEK293 cells at 10 uM by calcium mobilization assay; format: functional, cell-based
[8] = molecular target: 5-hydroxytryptamine receptor 2B (Homo sapiens) (UniProt P41595); assay: Agonist activity at human 5HT2B expressed in HEK293 cells at 10 uM by calcium mobilization assay; format: functional, cell-based
[9] = molecular target: Transporter (Rattus norvegicus) (UniProt Q63380); assay: Inhibition of NET-mediated norepinephrine uptake in rat synaptosomes; format: subcellular; conditions: Brain; method in brief: as §1
[10] = molecular target: Sodium-dependent dopamine transporter (Homo sapiens, UniProt Q01959); assay: Inhibition of DAT (unknown origin)-mediated dopamine reuptake
Sodium-dependent dopamine transporter (Homo sapiens, UniProt Q01959), sequence (Q01959 whole entry): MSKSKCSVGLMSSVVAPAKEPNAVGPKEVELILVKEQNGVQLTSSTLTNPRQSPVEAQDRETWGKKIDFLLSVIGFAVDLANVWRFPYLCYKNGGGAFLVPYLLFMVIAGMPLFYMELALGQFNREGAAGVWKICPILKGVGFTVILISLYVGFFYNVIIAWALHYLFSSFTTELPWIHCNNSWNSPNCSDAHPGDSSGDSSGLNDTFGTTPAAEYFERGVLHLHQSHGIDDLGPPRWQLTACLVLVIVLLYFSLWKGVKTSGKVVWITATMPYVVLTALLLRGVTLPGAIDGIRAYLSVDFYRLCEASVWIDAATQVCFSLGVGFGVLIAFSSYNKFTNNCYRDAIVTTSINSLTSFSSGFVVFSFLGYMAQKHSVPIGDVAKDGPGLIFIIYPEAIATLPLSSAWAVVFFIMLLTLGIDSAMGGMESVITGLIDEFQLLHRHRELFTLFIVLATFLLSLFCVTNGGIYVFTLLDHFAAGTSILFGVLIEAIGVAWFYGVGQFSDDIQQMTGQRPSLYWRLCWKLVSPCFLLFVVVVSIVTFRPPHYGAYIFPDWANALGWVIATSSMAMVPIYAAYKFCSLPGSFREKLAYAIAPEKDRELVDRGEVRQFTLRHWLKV

[11] = molecular target: Sodium-dependent serotonin transporter (Homo sapiens, UniProt P31645); assay: Induction of SERT (unknown origin)-mediated serotonin release
Sodium-dependent serotonin transporter (Homo sapiens, UniProt P31645), sequence (P31645 whole entry): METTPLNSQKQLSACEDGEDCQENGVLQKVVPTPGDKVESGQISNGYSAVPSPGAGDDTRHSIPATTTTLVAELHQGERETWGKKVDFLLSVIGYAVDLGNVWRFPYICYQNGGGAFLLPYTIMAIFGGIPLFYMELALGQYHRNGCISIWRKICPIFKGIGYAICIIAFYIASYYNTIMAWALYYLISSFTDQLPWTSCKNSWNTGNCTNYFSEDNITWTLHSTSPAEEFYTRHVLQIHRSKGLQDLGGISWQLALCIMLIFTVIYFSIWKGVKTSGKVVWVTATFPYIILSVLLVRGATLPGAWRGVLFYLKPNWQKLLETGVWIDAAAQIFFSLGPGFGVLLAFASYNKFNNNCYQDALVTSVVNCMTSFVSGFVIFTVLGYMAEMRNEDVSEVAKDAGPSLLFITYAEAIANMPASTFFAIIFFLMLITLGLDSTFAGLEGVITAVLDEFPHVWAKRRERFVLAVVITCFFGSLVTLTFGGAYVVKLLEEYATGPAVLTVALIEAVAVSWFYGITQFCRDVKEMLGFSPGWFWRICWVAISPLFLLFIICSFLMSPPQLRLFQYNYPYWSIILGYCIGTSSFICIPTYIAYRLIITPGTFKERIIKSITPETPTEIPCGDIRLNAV

[12] = molecular target: T3, Sodium-dependent dopamine transporter; assay: Induction of DAT-mediated dopamine release in rat synaptosomes; format: subcellular, Brain; method in brief: as §1
[13] = molecular target: T1, Sodium-dependent serotonin transporter; assay: Inhibition of SERT-mediated serotonin uptake in rat synaptosomes; format: subcellular, Brain; method in brief: as §1

| Structure (SMILES) | Activity [1] | pEC50 [2] | Activity [3] | pIC50 [4] | Activity [5] | Activity [6] | Activity [7] | Activity [8] | inhibition [9] | pKi [10] | pEC50 [11] | pEC50 [12] | pIC50 [13] |
| --- | --- | --- | --- | --- | --- | --- | --- | --- | --- | --- | --- | --- | --- |
| Cc1ccc(C(=O)C(C)NC2CC2)cc1Cl (stereo not drawn) | inactive | 6.74 | inactive | 6.23 | inactive | Active | inactive | inactive | Active |  |  |  |  |
| CC(N)Cc1cccc(Cl)c1 (stereo not drawn) | inactive |  | inactive |  | inactive | Active | inactive | inactive | Active |  |  |  |  |
| CCNC(C)C(=O)c1ccccc1 (stereo not drawn) |  |  |  |  |  |  |  |  |  | 5.99 | 5.67 |  |  |
| CNC(C)C(=O)c1cccc(Cl)c1 (stereo not drawn) | inactive | 6.39 | inactive |  | inactive | Active | inactive | inactive | Active |  |  | 7.33 |  |
| CCNC(C)C(=O)c1cccc(Cl)c1 (stereo not drawn) | inactive |  | inactive | 5.23 | inactive | Active | inactive | inactive | Active |  |  |  | < 5.00 |
| C[C@@H](NC1CC1)C(=O)c1cccc(Cl)c1 | inactive | 6.13 | inactive | 6.43 | inactive | Active | inactive | inactive | Active |  |  |  |  |
| CCCC(N)Cc1ccccc1 (stereo not drawn) | inactive |  | inactive | 5.59 | inactive | Active | inactive | inactive | Active |  |  |  | < 5.00 |
| CC(NC1CC1)C(=O)c1ccc(Cl)cc1 (stereo not drawn) | inactive | 5.79 | inactive | 5.70 | inactive | Active | inactive | inactive | Active |  |  |  |  |
| CC(NC1CC1)C(=O)c1ccc(Cl)c(Cl)c1 (stereo not drawn) | inactive | 6.45 | inactive | 6.37 | inactive | Active | inactive | inactive | Active |  |  |  |  |
| CCC(NC)C(=O)c1ccccc1 (stereo not drawn) | inactive |  | inactive |  | inactive | Active | inactive | inactive | Active |  |  | 6.39 | < 5.00 |
| C[C@H](NC1CC1)C(=O)c1cccc(Cl)c1 | inactive | 6.25 | inactive | 6.53 | inactive | Active | inactive | inactive | Active |  |  |  |  |
| CC(NC1CC1)C(=O)c1cccc(Br)c1 (stereo not drawn) | inactive | 6.21 | inactive | 6.41 | inactive | Active | inactive | inactive | Active |  |  |  |  |
| CC(NC1CC1)C(=O)c1cccc(Cl)c1 (stereo not drawn) | inactive | 5.88 | inactive | 6.27 | inactive | Active | inactive | inactive | Active |  |  |  |  |
| Cc1cccc(C(=O)C(C)NC2CC2)c1 (stereo not drawn) | inactive | 5.97 | inactive | 5.96 | inactive | Active | inactive | inactive | Active |  |  |  |  |
| CCC(Cc1ccccc1)NC (stereo not drawn) | inactive | 5.33 | inactive |  | inactive | Active | inactive | inactive | Active |  |  | 6.65 |  |
| COc1cccc(C(=O)C(C)NC2CC2)c1 (stereo not drawn) | inactive | 5.99 | inactive | 5.62 | inactive | Active | inactive | inactive | Active |  |  |  |  |
| Cc1ccc(C(=O)C(C)NC2CC2)cc1 (stereo not drawn) | inactive | 6.18 | inactive | 5.96 | inactive | Active | inactive | inactive | Active |  |  |  |  |
| CCCNC(C)C(=O)c1cccc(Cl)c1 (stereo not drawn) | inactive |  | inactive | 6.10 | inactive | Active | inactive | inactive | Active |  |  |  | < 5.00 |
